OX1R antag-1: antagonists of human orexin 1 receptor (OX1R); Orexin/Hypocretin receptor type 1 (Homo sapiens), O43613; 330,000 compounds, 1.8% hits; inhibition, % at 6.6 µM; OX1R-expressing cells, FRET antagonist read-out; in the data active = inhibition mostly above about 38%, no sharp cut-off; inactive = mostly below about 40%;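 note: 0% = agonist challenge alone and 100% = reference antagonist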
TAAR1 ag: human TAAR1 agonists, primary screen, Fluo-8 calcium fluorescence, CHO RD-HGA16 cells; activation, % at 3 µM; 360,000 compounds, 0.99% hits; Trace amine-associated receptor 1 (Homo sapiens), Q96RJ0; vehicle wells 0%, saturating PEA agonist 100%; AID 624467, 2012;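 active = activation above the mean activation of all test compounds in the run plus 3 SD, cut at about 38% in these data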
Target sequence (Q96RJ0 whole entry, looked up): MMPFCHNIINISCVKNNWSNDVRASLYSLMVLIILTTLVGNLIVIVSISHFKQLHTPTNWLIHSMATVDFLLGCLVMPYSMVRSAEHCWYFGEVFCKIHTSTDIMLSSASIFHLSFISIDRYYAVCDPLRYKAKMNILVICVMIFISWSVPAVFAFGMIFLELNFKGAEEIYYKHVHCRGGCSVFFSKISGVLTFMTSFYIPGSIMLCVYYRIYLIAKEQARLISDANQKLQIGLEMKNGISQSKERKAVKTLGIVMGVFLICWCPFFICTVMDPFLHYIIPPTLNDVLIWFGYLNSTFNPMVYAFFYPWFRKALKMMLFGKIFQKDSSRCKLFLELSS
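Benchmarks: low control DMSO, high control PEA (EC100); System: CHO RD-HGA16 cells carrying human TAAR1 plus Gα16; Detection: Fluo-8 fluorescence, 5 s baseline then 140 s kinetic read; Schedule: 17-24 h plating, Fluo-8 75 min 37 °C, 30 min RT; Read-out basis: % activation from peak over basal fluorescence ratio, DMSO-to-PEA scaled.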
TAAR1 antag: human TAAR1 antagonists, primary screen, Fluo-8 calcium fluorescence, CHO RD-HGA16 cells | 360,000 compounds, 1.5% hits | antagonist | Trace amine-associated receptor 1 (Homo sapiens), Q96RJ0 | inhibition, % at 3 µM | AID 624466, 2012;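 active = inhibition above a per-plate cutoff, the mean inhibition of test compounds on that plate plus 3 SD, cut at about 49% in these data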;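 note: 0% = DMSO plus EC80 beta-PEA response and 100% = DMSO alone without agonist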
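System: CHO RD-HGA16 cells bearing hTAAR1. Reagent: EC80 β-phenethylamine stimulus. Schedule: seeding 17-24 h prior, 75-min 37 °C, 30-min RT dye loading. Signal: Fluo-8 intracellular calcium dye fluorescence, real-time kinetic reads. Read-out: % inhibition from peak post-agonist over basal fluorescence ratio. Benchmarks: vehicle wells and EC80 agonist wells. Replicates: n of 1.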
GPR7 antag: GPR7 receptor antagonists, primary screen, cell-based, fluorescence, single concentration. 290,000 compounds, 1.1% hits. AID 1861, 2009. GPR7-expressing cells, fluorescence antagonist assay. Neuropeptides B/W receptor type 1 (Homo sapiens), P48145. inhibition, % at 4.4 µM; in the data active = inhibition above about 16%, passing the limit was not always enough;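 note: cells stimulated with the agonist NPW; 0% = agonist with vehicle and 100% = vehicle without agonist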
CHO parental Ca: ATP-evoked calcium signal inhibitors, parental CHO, primary screen, counter-screen for OX1R antagonist project, cell-based, fluorescence, Fluo-8 calcium dye; parental CHO-K1, ATP-induced calcium, Fluo-8 fluorescence; inhibition, % at 5.6 µM; 330,000 compounds, 0.63% hits; AID 463079, 2010;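 active = inhibition above that plate's mean sample inhibition plus 3 SD, cut at about 26% in these data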;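 note: 0% = ATP-challenged DMSO wells and 100% = DMSO wells without ATP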
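Measured by: calcium-sensitive Fluo-8 fluorescence / Test system: CHO parental line / Controls: ATP-challenged DMSO wells low, unchallenged DMSO wells high / Measure: % inhibition / Compound: single nominal dose of 5.6 µM per compound / Replicates: single well per compound, no replicates / Reagent: ATP as calcium-mobilizing challenge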
OX1R antag-2: OX1R (HCRTR1) antagonists, primary screen, fluorescence, CHO/OX1R cells, Fluo-8 calcium, orexin A. Orexin/Hypocretin receptor type 1 (Homo sapiens), O43613. Fluo-8 calcium fluorescence. inhibition, % at 5 µM. 330,000 compounds, 0.43% hits;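 active = inhibition above its plate's threshold, mean inhibition of all tested compounds on the plate plus 3 SD, cut at about 37% in these data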;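 note: 0% = orexin A challenge wells and 100% = SB-334867-A antagonist wells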
TAAR1 ag confirm: human TAAR1 agonists, retest of hits, confirmation, Fluo-8 calcium fluorescence, CHO RD-HGA16 cells | activation, % at 3 µM | scaled: DMSO 0%, maximal phenethylamine 100% | 2,400 compounds, 82% hits | shares compounds with TAAR1 ag;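 active = activation above a cutoff set at the run's mean compound activation plus 3 SD, cut at about 39% in these data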
Ga16 ag counter: nonselective calcium mobilization agonists, CHO-Ga16 cells, counter-screen for hTAAR1 agonist project, cell-based, fluorescence, CHO-Ga16 parental line; shares compounds with TAAR1 ag; Fluo-8 calcium fluorescence; normalized to maximal ATP response, DMSO zero; activation, % at 3 µM; 2,400 compounds, 50% hits; AID 651787, 2012;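 active = activation above the run cutoff, the mean activation over all tested wells plus 3 SD, cut at about 12% in these data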;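 note: 0% = DMSO wells and 100% = maximal ATP response on the peak over basal ratio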
TAAR1 desens: TAAR1 desensitization by agonist hits, confirmation, counter-screen for TAAR1 agonist project, cell-based, fluorescence, tachyphylaxis | shares compounds with TAAR1 ag | CHO RD-HGA16 hTAAR1, Fluo-8 calcium, beta-PEA response inhibition | inhibition, % at 3 µM | 2,400 compounds, 46% hits | AID 651951, 2012;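 active = inhibition above the run cutoff, the mean inhibition of all test compounds plus 3 SD, cut at about 49% in these data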;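 note: beta-PEA stimulus applied at its EC80; loss of beta-PEA calcium signal after compound pretreatment read as receptor desensitization; 0% = DMSO with beta-PEA at EC80 and 100% = DMSO alone without agonist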
Ga16 antag count: inhibition of ATP-evoked calcium response in CHO-Ga16 cells, counter-screen for TAAR1 agonist project, cell-based, fluorescence | shares compounds with TAAR1 ag | CHO-Ga16 ATP-induced calcium, Fluo-8 fluorescence | inhibition, % at 3 µM | 2,400 compounds, 39% hits | AID 651952, 2012;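 active = inhibition above the plate's mean compound inhibition plus 3 SD, computed per plate, cut at about 22% in these data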;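 note: 0% = EC80 ATP with DMSO and 100% = DMSO wells without ATP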
* = called active by the depositor; / = no result shown. The list is not random: actives were taken first. Their share in the collection is about 4.5%.

SMILES | OX1R antag-1 | TAAR1 ag | TAAR1 antag | GPR7 antag | CHO parental Ca | OX1R antag-2 | TAAR1 ag confirm | Ga16 ag counter | TAAR1 desens | Ga16 antag count
COC(=O)c1cccc(-n2sc3ccccc3c2=O)c1 | 2.0 | 63.2* | 33.2 | / | -12.2 | -2.8 | 49.5* | 22.1* | 28.1 | 14.5
COc1ccc(CC(N)c2csc(Nc3ccc(C(=O)c4ccccc4)cc3)n2)cc1 (stereo not drawn) | / | 51.1* | 33.2 | / | / | / | 39.3* | 27.1* | 31.1 | 38.3*
Cc1ccc(OCC(=O)NNC(=S)NC(=O)C(C)(C)C)c(Br)c1 | 5.8 | 155.4* | 106.5* | -12.0 | -0.8 | -3.1 | 132.3* | 109.2* | 97.8* | 71.9*
CCOC(=O)[C@]12CCC=C1N(Cc1cccc3ccccc13)C(=O)[C@H](CC(=O)N1CCCC1)C2 | / | 0.9 | 3.6 | / | / | / | / | / | / | /
O=C1CCCN1CC(=O)N1CCCC(N2CCN(c3cccc(Cl)c3)CC2)C1 (stereo not drawn) | 3.9 | 0.0 | -18.9 | 0.5 | -11.6 | -21.1 | / | / | / | /
CC1CCCCN1C(=O)COC(=O)c1cc(-c2cccs2)nn1-c1ccccc1 (stereo not drawn) | 11.6 | 12.9 | 1.9 | / | -18.7 | -8.3 | / | / | / | /
Cc1ccc(NC(=O)CN2C(=O)S/C(=C/c3ccc(O)c([N+](=O)[O-])c3)C2=O)cc1C | / | 90.9* | 80.4* | 6.2 | / | / | 18.9 | 6.8 | 0.0 | 8.1
Cc1ccc(C(CNS(=O)(=O)c2ccc(Cl)cc2)N2CCN(C)CC2)cc1 (stereo not drawn) | 0.9 | 7.3 | -4.6 | / | -20.3 | -22.8 | / | / | / | /
O=C(NCCc1ccccc1)c1ccc2c(=O)[nH]c3c(C(=O)NCC4CCCO4)sc(=S)n3c2c1 (stereo not drawn) | 51.6* | 64.6* | 52.4* | 0.5 | -6.2 | -4.1 | 90.1* | 6.0 | 82.2* | 21.7*
Cc1ccc(Nc2nc(N)nc(COC(=O)c3ccc(Br)o3)n2)cc1 | / | -2.1 | -19.9 | / | / | / | / | / | / | /
COc1ccccc1NC(=O)CSc1nc2nc(C)cc(C)c2c(=O)[nH]1 | 32.0 | 0.9 | -6.2 | -4.1 | -21.5 | -20.8 | / | / | / | /
Cc1cc(NC(=O)C2CCCC2)n(-c2nc3ccccc3[nH]2)n1 | 16.9 | 56.3* | 5.1 | -4.8 | -26.4 | -38.0 | -1.4 | -1.2 | 6.7 | 17.3
O=C(NCC(c1ccco1)N1CCc2ccccc2C1)C(=O)Nc1ccc(F)cc1F (stereo not drawn) | 21.2 | 58.0* | 13.8 | / | -16.4 | -6.5 | 41.5* | 5.3 | 10.0 | 15.5
COc1cccc(/C=N/Nc2nc(Nc3ccccc3)nc(-n3nc(C)cc3C)n2)c1O | 59.2 | 83.7* | 75.6* | 4.7 | 34.2 | 21.6 | 49.5* | 46.6* | 76.2* | 62.8*
O=C(Cc1nnc(NC(=O)Nc2ccccc2)s1)Nc1ccccc1 | 5.9 | 52.3* | 42.6 | -14.3 | 2.4 | 9.2 | 64.6* | 1.7 | 70.5* | 7.7
